Test [1] is filed under the species Bos taurus. Kind of test: Enhancement of [3H]-ADTN to dopamine receptors at concentration of 1 nM. The essentials: (§1)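 Bovine caudate homogenized in 50 mM Tris-HCl pH 7.7 and spun twice at 40000 g. Pellet taken up in 50 mM Tris pH 7.1 with 0.1% ascorbic acid, 120 mM NaCl, 5 mM KCl, 2 mM CaCl2 and 10 μM pargyline. 0.4-0.6 mg protein incubated with 8 nM [3H]ADTN ± peptide (1, 10 or 100 nM), triplicate, 37 °C. Bound ligand collected by GF/B filtration and counted by scintillation.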

The species entered for test [2] is Bos taurus. Kind of test: Enhancement of [3H]ADTN to dopamine receptors at concentration of 10 nM. The gist of the method: as §1
For test [3], the species on record is Bos taurus. The test is described as follows: Enhancement of [3H]ADTN to dopamine receptors at concentration of 100 nM. The essentials: as §1

SMILES strings stand for the structures. Where a SMILES comes first, the peptide text is derived from it.

In the case of `CC(C)C[C@H](NC(=O)[C@@H]1CCCN1)C(=O)NCC(N)=O` (H-Pro-Leu-Gly-NH2), the Enhancement in the test filed under Bos taurus [1] is 16%; in the test listed under Bos taurus [2], 28%; in the test listed under Bos taurus [3], 46.2%.

(Values after ChEMBL document CHEMBL1123254, “Dopamine receptor modulation by Pro-Leu-Gly-NH2 analogues possessing cyclic amino acid residues at the C-terminal position” (J Med Chem, 1986).)
